Source: PubChem BioAssay
DDE Tn6 FP inh: DD(E)-Tn6 binding inhibition, primary FP screen | P02675 | Fibrin DD(E) TRITC-Tn6 fluorescence polarization displacement | inhibition, % at 8.3 µM | 0.21% of 370,000 active | AID 720509;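 active = inhibition above a per-campaign cutoff: mean of compounds within control limits plus 3 SD, cut at about 15% in these data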;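 note: 0% = median of all compound wells on the plate and 100% = blocking peptide control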
PLC-beta3 inh: blocks human PLC-beta3 enzyme activity; 0.18% of 370,000 active; inhibition, % at 12.2 µM; AID 720704; Purified PLC-beta3, fluorogenic substrate, fluorescence; in the data active = inhibition above about 11%;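 note: 0% = median of compound wells on plate and 100% = full blocker control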
proKLK7 act: proKLK7 (human) activation, primary screen; activation, % at 7 µM; purified proKLK7, EDANS-DABCYL substrate fluorescence; 100% is mature enzyme control, 0% vehicle; 0.9% of 370,000 active; P49862;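 active = activation above the mean of all tested compounds plus 3 SD, computed per campaign excluding outliers beyond control limits, cut at about 13% in these data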
NRP1-CendR mod: NRP-1/CendR interaction modulation | O14786 | FAM-RPARPAR peptide binding to NRP-1, fluorescence polarization | inhibition, % at 25 µM | 0.85% of 360,000 active | AID 602438;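 active = inhibition or corrected inhibition above about 18%, plus a signal ratio from 0.5 to 1.5, limit read from the data, passing the limit was not always enough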
PLCg1 inh: blocks human PLC-gamma1 enzyme activity. 0.84% of 370,000 active. purified PLC-gamma1, fluorogenic substrate, fluorescence. AID 720700. inhibition, % at 12.2 µM; in the data active = inhibition above about 9.5%
Target sequence (P19174 whole entry, looked up): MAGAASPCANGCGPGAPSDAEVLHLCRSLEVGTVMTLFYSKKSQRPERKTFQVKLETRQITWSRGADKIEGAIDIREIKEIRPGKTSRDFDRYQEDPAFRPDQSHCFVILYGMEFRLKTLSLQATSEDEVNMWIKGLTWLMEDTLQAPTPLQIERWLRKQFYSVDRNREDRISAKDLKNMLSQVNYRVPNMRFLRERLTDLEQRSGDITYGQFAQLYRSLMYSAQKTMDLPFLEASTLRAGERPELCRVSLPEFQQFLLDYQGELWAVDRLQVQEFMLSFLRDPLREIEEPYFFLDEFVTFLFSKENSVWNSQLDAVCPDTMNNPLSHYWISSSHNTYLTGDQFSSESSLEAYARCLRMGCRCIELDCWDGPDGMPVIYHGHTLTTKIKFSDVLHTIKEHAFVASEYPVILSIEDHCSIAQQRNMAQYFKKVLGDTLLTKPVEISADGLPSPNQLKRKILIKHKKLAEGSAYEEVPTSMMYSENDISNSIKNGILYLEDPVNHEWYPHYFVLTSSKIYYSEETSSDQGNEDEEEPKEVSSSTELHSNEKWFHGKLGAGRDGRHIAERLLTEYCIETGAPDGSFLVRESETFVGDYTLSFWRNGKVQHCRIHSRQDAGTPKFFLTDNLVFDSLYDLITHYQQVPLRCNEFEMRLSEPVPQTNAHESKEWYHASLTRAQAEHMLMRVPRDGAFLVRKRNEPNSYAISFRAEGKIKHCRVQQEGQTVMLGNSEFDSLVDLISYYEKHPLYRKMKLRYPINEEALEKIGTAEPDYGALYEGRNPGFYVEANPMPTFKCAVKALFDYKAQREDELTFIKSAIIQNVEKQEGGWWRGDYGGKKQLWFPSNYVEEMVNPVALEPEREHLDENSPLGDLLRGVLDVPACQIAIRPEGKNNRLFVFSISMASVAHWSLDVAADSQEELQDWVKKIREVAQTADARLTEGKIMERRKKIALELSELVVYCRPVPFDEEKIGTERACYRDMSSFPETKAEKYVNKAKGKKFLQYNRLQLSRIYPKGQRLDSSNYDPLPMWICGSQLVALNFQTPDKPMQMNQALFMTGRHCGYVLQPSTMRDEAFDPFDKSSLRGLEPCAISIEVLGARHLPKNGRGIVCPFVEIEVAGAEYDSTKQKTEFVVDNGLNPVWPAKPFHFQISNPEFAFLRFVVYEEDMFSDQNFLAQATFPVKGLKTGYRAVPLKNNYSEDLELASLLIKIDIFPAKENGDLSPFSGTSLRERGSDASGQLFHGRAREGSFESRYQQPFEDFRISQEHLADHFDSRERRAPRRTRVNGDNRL
Tn7 DDE FP: disrupts Tn7 cyclic peptide binding to fibrin D-Dimer-E complex | P02675 | FP displacement of FITC-Tn7 peptide from fibrin DD(E); 0% = median of compound wells per plate | inhibition, % at 8.3 µM | AID 720508 | 0.13% of 370,000 active;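 active = inhibition above the mean of compounds falling within the control limits plus 3 SD of them, cut at about 14% in these data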;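 note: 0% = plate median of compound wells and 100% = 10 µM Aha-Tn7 peptide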
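Measure: % inhibition scaled between sample-field median and high-control FP; Test system: human fibrin DD(E); Quantity: 2 µM final DD(E) protein; Doses: one dose, 8.3 µM nominal; Schedule: compound with protein 10 min, then 3 h after probe, room temperature; Detection: fluorescence polarization; Medium: Tris buffer with calcium and detergent, pH 7.8.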
Active calls of the source: *; i = inactive; nt = not tested or not shown; ! = not active in a repeat. Sampled rows, rich in hits. Any-hit rate of the full collection: about 3%.

SMILES	DDE Tn6 FP inh	PLC-beta3 inh	proKLK7 act	NRP1-CendR mod	PLCg1 inh	Tn7 DDE FP
CC(Sc1nnc(CN2CCCC2)n1Cc1ccccc1)C(=O)Nc1ccccc1 (stereo unspecified)	0	-7	1	-6	3	5
CS(=O)(=O)Cc1cc(Sc2ccccc2)nc(-c2ccncc2)n1	3	4	0	23*	-1	0
CC[C@@]12C(=O)N(c3cccc(Br)c3)C(=O)N1[C@H](c1ccc(Cl)cc1)[C@@H]1C(=O)N(C3CCCCC3)C(=O)[C@@H]12	4	-1	0	0	2	-6
CC(C)CNc1cccc2c1S(=O)(=O)N(Cc1cn(Cc3cccc(C(F)(F)F)c3)nn1)Cc1ccccc1O2	5	-18	-9	nt	-31	-4
COC(=O)CC[C@H](/C=C/C(=O)OC(C)(C)C)Sc1ccc(C(C)(C)C)cc1	7	2	1	nt	3	-4
Cc1ccc(-n2c(SCC(=O)Nc3ccccc3-c3ccccc3)nnc2-c2cnccn2)cc1	-1	-2	1	nt	2	7
CCN1C(=O)c2cccc3c(N)ccc(c23)C1=O	7	i	0	120	-474	32*
O=C(CSc1nc2[nH]ncc2c(=O)[nH]1)NCc1ccccc1	-5	5	-1	-10	9	-8
Cn1nc([N+](=O)[O-])c(C(C#N)c2nc3ccccc3n2C)c(Cl)c1=O (stereo unspecified)	6	-50	-1	28*	-42	1
COc1ccc(OC)c(S(=O)(=O)N2CCCCC2C(=O)N2CCN(c3ccc(F)cc3)CC2)c1 (stereo unspecified)	2	3	0	nt	3	-1
CCN(CC)S(=O)(=O)N1CCC(C(=O)NCCC2=CCCCC2)CC1	-4	1	0	27*	2	-4
COC(=O)CSc1nnc(-c2cc(-c3ccccc3)n[nH]2)n1N	-1	4	0	nt	1	-7
CC(C)n1c(O)c(N=NC(=O)CNC(=O)Cc2ccc(Cl)cc2)c2ccccc21	0	-3	0	21*	1	5
COc1cccc(-n2c(=O)n(Cc3ccccc3)c(=O)c3[nH]cnc32)c1	7	0	0	22*	3	1
C=CCN=C1NC(c2cccc(F)c2)C(C(=O)OC)=C(C)N1C (stereo unspecified)	0	-2	1	nt	0	0
O=C(COc1ccc(Br)cc1Cl)NC1CCCCC1	4	-1	0	-4	0	-11
COc1ccccc1N(C(=O)c1ccco1)C(C(=O)NC1CCCCC1)c1cc(OC)c(OC)c(OC)c1 (stereo unspecified)	9	-1	0	26*	-2	11
COc1ccccc1Oc1ccc(S(=O)(=O)N2CCOCC2)cc1S(=O)(=O)N1CCOCC1	-3	1	0	27*	0	-1
O=C(O)CS(=O)(=O)c1ccc(C(F)(F)F)cn1	-13	-6	0	36*	5	-2
COc1ccc(NC(=O)Nc2cccc(C(F)(F)F)c2)cn1	-7	5	0	28*	1	3
C/C(=N/NC(=O)c1ccoc1C)c1cccs1	-7	-81	0	nt	-3	-7
COc1ccc(NC(=O)N2CCC(c3nc4ccc(Cl)cc4[nH]3)CC2)cc1OC	2	1	0	nt	0	2
C=CCn1c(=N)c(C#N)cc2c(=O)n3ccccc3nc21	1	-166	11	36*	-132	-8
COc1cc(OC)cc(C(=O)Nc2ccc(S(=O)(=O)Nc3ncccn3)cc2)c1	-8	-5	0	-3	9	6
CCOC(=O)N1CCN(C(=O)c2ccc3nc4ccc(Cl)cc4c(=O)n3c2)CC1	-4	i	-4	-4	i	-11
SMILES	DDE Tn6 FP inh	PLC-beta3 inh	proKLK7 act	NRP1-CendR mod	PLCg1 inh	Tn7 DDE FP
NCCc1cnc[nH]1	2	-6	-1	19*!	-6	4
CCOc1ccc(-n2c(SCC(=O)Nc3cccc4ccccc34)nnc2-c2ccncc2)cc1	10	-1	0	nt	-1	-6
COc1cc(/C=N/N=C2/C(=O)Nc3ccccc32)cc(OC)c1O	2	5	0	25*	1	7
NC1=C(Cl)C(=O)c2ccccc2C1=O	7	8	-1	27*	5	-1
CC1(C)S[C@@H]2[C@H](NC(=O)COc3ccccc3)C(=O)N2C1C(=O)OCC1CCCCC1 (stereo partly specified)	-3	-1	0	25*	-3	8
NC(=O)c1c(NC(=O)C(=O)N2CCOCC2)sc2c1CCCC2	6	-14	0	32*	-7	1
O=C(CSc1nnc(-c2cccs2)o1)Nc1cccc2ccccc12	0	-4	0	nt	-4	8
COc1ccc(NC(=O)c2cccnc2)cc1	0	-4	0	1	2	-3
Cc1nc2c(OCCC3CCCCC3)cccn2c1N(C)C(=O)CCC1CCCC1	1	-8	0	26*	-2	0
CC(=O)Nc1ccc(NC(=O)C2CC(=O)N(c3ccc(Cl)cc3)C2)cc1 (stereo unspecified)	2	-4	0	28*	4	2
O=C(Nc1ccc(Cl)c(Cl)c1)Oc1ccc(NC(=O)c2ccco2)cc1	-1	0	0	-3	-1	19*
O=C(NCCc1ccc2c(c1)OCO2)c1cc(-c2ccccc2)c(N2CCOCC2)s1	-9	-7	-1	nt	-5	0
Cc1noc(C)c1NC(=O)Nc1cccc2c1O[C@H](CN(C)C(=O)NC1CCCCC1)[C@@H](C)CN([C@H](C)CO)C2=O	1	2	0	25*	0	2
COc1ccc(N2C(=O)CCC(C(=O)O)C2c2ccc(F)cc2)cc1 (stereo unspecified)	-1	-1	0	9	4	-5
c1ccc(Cn2c(SCC3CCCCC3)nnc2-c2cccnc2)cc1	-4	-2	0	nt	-2	6
Cc1ccccc1OCC(O)CNC1CCC(NCC(O)COc2ccccc2C)CC1 (stereo unspecified)	1	7	0	20*	16*	-4
CC(=O)NC(c1cccc(F)c1)c1nc(-c2cccc(C(F)(F)F)c2)cs1 (stereo unspecified)	8	-1	0	25*	3	8
Cc1ccsc1/C=N/NC(=O)C(=O)NCC(C)C	1	2	0	32*	1	2
